These results are taken from ChEMBL document CHEMBL1122395, “Tetracyclic chromophoric analogues of actinomycin D: synthesis, structure elucidation and interconvertibility from one form to another, antitumor activity, and structure-activity relationships” (1983).

Converted amounts (≈) assume the structure as drawn.

In general, ILS refers to the gain in survival time of treated over control animals, in per cent. A higher ILS goes with a large benefit in survival.

For one assay, the species on record is Mus musculus. The experiment in a line: Male CDF1 hybrid treated mice out of seven which survived over 60 days after the treatment. In kind it is functional. The procedure, abridged: (§1)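 Male CDF1 mice, seven per group, given 10^6 P388 cells ip on day 0. Drugs were given ip in 10% Me2SO-saline on days 1, 5 and 9, with solutions kept at 0-4 °C, protected from light and checked for homogeneity by HPLC. A range of doses was run and the optimal nontoxic dose reported. Read-outs were median survival time, percent increase in life span, and cures (over-60-day survivors, average of two experiments).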

Assay [1] deals with P388. The experiment in a line: Percent increase in life span observed in P-388 cells infected male CDF1 hybrid mice after intraperitoneal administration at 750 ug/kg optimal dose. Type of assay: functional, Mus musculus. The procedure, abridged:
as §1

The test system of the next assay is CCRF-CEM. The experiment in a line: Growth inhibitory activity against human lymphoblastic leukemia cells(CCRF-CEM). As to conditions: read-out: ID50 (the source's name). In kind it is functional. Summed up:
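Log-phase human lymphoblastic leukemia CCRF-CEM cells grown in suspension culture. Compounds dissolved in Me2SO, final growth medium contained 5% Me2SO. Test solutions kept at 0-4 °C, protected from light, homogeneity checked by HPLC before testing. ID50 reported in ng/mL.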

Assay [2] deals with P388. The experiment in a line: Median survival time observed in P-388 cells infected male CDF1 hybrid mice after intraperitoneal administration at 750 ug/kg optimal dose. In kind it is functional, Mus musculus. Summed up:
as §1

The compound `Cc1c2oc3c(C)c4oc(-c5ccccc5)nc4c(C(=O)N[C@@H]4C(=O)N[C@H](C(C)C)C(=O)N5CCC[C@H]5C(=O)N(C)CC(=O)N(C)[C@@H](C(C)C)C(=O)O[C@@H]4C)c3nc-2c(C(=O)N[C@@H]2C(=O)N[C@H](C(C)C)C(=O)N3CCC[C@H]3C(=O)N(C)CC(=O)N(C)[C@@H](C(C)C)C(=O)O[C@@H]2C)cc1=O` yielded a Cures in the assay listed under Mus musculus of 2. In the assay with P388 [1], this compound yielded an ILS of 300%. Also, in the assay with CCRF-CEM, the IC50 stood at 0.31 µg/mL (≈ 0.228 µM). Further, the MST in the assay with P388 [2] is 44 days.
